Structures are written as SMILES. Calls of active or inactive are those of the source. No cut-off for these calls is given here.

Consider twelve compounds from ChEMBL document CHEMBL4152246, “Natural oxyprenylated coumarins are modulators of melanogenesis” (Eur J Med Chem, 2018).

Data set [1] relates to Melan-a. As to the kind of experiment: Cytotoxicity against mouse Melan-a cells assessed as effect on cell viability at <2 uM after 24 to 72 hrs by trypan blue exclusion assay. Type of data set: cell-based.
Data set [2] concerns Melan-a. As to the kind of experiment: Induction of melanogenesis in mouse Melan-a cells assessed as effect on tanning property at 40 uM after 48 hrs. Format: functional, cell-based.
The test system of data set [3] is Melan-a. As to the kind of experiment: Inhibition of melanogenesis in mouse Melan-a cells assessed as effect on whitening property at 40 uM after 48 hrs. Format: functional, cell-based. The gist of the method: (§1)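 Melan-a murine melanocytes in RPMI 1640 with 10% FBS, penicillin/streptomycin and 200 nM PMA at 37 °C and 5% CO2. Seeded at 60,000 cells/well in 6-well plates and treated 48 h with 1–40 µM from 1000X DMSO stock (final 0.1% DMSO) or DMSO alone. For line 1, cells were pretreated 1 h with 1 µM ICI 182780. Melanin is read as A405, % of control.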

For data set [4], the system named is Melan-a. As to the kind of experiment: Cytotoxicity against mouse Melan-a cells assessed as effect on cell viability at 40 uM after 24 to 72 hrs by trypan blue exclusion assay. Format: cell-based. The gist of the method:
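Melan-a cells seeded at 60,000/well in 6-well plates and treated at 40 µM (0.1% DMSO) for the indicated times. Cells were trypsinized, pelleted at 4 °C, stained with 0.25% trypan blue in PBS and counted in a Malassez chamber. Viability % = [1 − (blue/total cells)] × 100. Mean ± SEM of three independent experiments in duplicate.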

The subject of data set [5] is Melan-a. As to the kind of experiment: Induction of melanogenesis in mouse Melan-a cells assessed as increase in melanin content at 10 to 40 uM after 48 hrs. Format: functional, cell-based. In short, it runs like this: as §1
The test system of data set [6] is Melan-a. As to the kind of experiment: Induction of melanogenesis in mouse Melan-a cells assessed as increase in melanin content at 40 uM. Format: functional, cell-based.
The test system of data set [7] is Melan-a. As to the kind of experiment: Induction of melanogenesis in mouse Melan-a cells assessed as increase in melanin content at 40 uM after 72 hrs relative to control. Type of data set: functional. The gist of the method:
(§2)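 Melan-a cells in PMA-containing RPMI/10% FBS, treated 3 days at 40 µM (0.1% DMSO final) against DMSO-treated controls. Pellets were washed in PBS and extracted with water/EtOH–ether (1/1). Melanin was solubilized in 1 M NaOH/DMSO 90/10 at 80 °C for 1 h, read as A405 and expressed as % of control. Mean ± SEM, t test.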

The test system of data set [8] is Melan-a. As to the kind of experiment: Induction of melanogenesis in mouse Melan-a cells assessed as effect on pigmentation at 40 uM after 72 hrs by photography. Type of data set: functional, cell-based. The gist of the method:
(§3)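 Melan-a cells treated with 40 µM or solvent vehicle for 3 days, then photographed to record pigmentation.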

Data set [9] concerns Melan-a. As to the kind of experiment: Increase in tyrosinase mRNA expression in mouse Melan-a cells at 40 uM after 24 hrs by SYBR green dye based qRT-PCR analysis. Format: functional, cell-based. In short, it runs like this:
(§4)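 Real-time PCR on Melan-a cells given 40 µM for 24 h. Total RNA was isolated with TRIzol, and Ct values of tyrosinase, TRP-1, TRP-2 and MITF were normalized to cyclophilin A1. Mean of three independent experiments in duplicate.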
(In general: Real-time PCR tracks product formation cycle by cycle.)

In data set [10] the test system is Melan-a. As to the kind of experiment: Increase in TRP1 mRNA expression in mouse Melan-a cells at 40 uM after 24 hrs by SYBR green dye based qRT-PCR analysis. Format: functional, cell-based. The gist of the method:
as §4

Data set [11] relates to Melan-a. As to the kind of experiment: Increase in TRP2 mRNA expression in mouse Melan-a cells at 40 uM after 24 hrs by SYBR green dye based qRT-PCR analysis. Format: functional, cell-based. The gist of the method: as §4
The test system of data set [12] is Melan-a. As to the kind of experiment: Increase in MITF mRNA expression in mouse Melan-a cells at 40 uM after 24 hrs by SYBR green dye based qRT-PCR analysis. Type of data set: functional, cell-based. In short, it runs like this: as §4
A short description of data set [13]: Photostability of the compound assessed as compound degradation under sunlight exposed for 6 days in EtOH solution measured by TLC method. Format: physicochemical. Conditions: 144 h.
A short description of data set [14]: Photostability of the compound assessed as compound degradation under sunlight exposed for 6 days in EtOH solution measured in presence of UV-A filter Uvinul A by TLC method. Format: physicochemical. Conditions: 144 h.
Data set [15] has as its target Estrogen receptor beta (Mus musculus) (UniProt O08537). As to the kind of experiment: Binding affinity to ERbeta in mouse Melan-a cells. Format: cell-based.
For data set [16] the target is unchanged. As to the kind of experiment: Agonist activity at ERbeta in mouse Melan-a cells assessed as increase in melanin content at 40 uM measured after 48 hrs in presence of ER antagonist ICI 182780. Format: cell-based. The gist of the method: as §1
Data set [17] deals with Melan-a. As to the kind of experiment: Increase in TRP1 expression in mouse Melan-a cells at 40 uM after 48 hrs by Western blot analysis.
The test system of data set [18] is Melan-a. As to the kind of experiment: Increase in TRP2 expression in mouse Melan-a cells at 40 uM after 48 hrs by Western blot analysis. On the technique in general: In western blotting, separated proteins are transferred to a membrane and probed.
Data set [19] has as its system Melan-a. As to the kind of experiment: Increase in MITF expression in mouse Melan-a cells at 40 uM after 48 hrs by Western blot analysis.
In data set [20] the test system is Melan-a. As to the kind of experiment: Increase in Rab27a expression in mouse Melan-a cells at 40 uM after 48 hrs by Western blot analysis.
Data set [21] has as its system Melan-a. As to the kind of experiment: Increase in tyrosinase expression in mouse Melan-a cells at 40 uM after 48 hrs by Western blot analysis.
The subject of data set [22] is Melan-a. As to the kind of experiment: Induction of melanogenesis in mouse Melan-a cells assessed as pro-pigmentation at 40 uM after 48 hrs relative to control. Format: functional. The gist of the method: as §1
The subject of data set [23] is Melan-a. As to the kind of experiment: Inhibition of melanogenesis in mouse Melan-a cells assessed as effect on whitening property measured after 48 hrs. Format: functional, cell-based. The gist of the method: as §1
For data set [24], the system named is Melan-a. As to the kind of experiment: Inhibition of melanogenesis in mouse Melan-a cells assessed as reduction in melanin content at 40 uM. Type of data set: functional, cell-based.
For data set [25], the system named is Melan-a. As to the kind of experiment: Inhibition of melanogenesis in mouse Melan-a cells assessed as reduction in melanin content at 40 uM after 72 hrs relative to control. Type of data set: functional. In short, it runs like this: as §2
Data set [26] relates to Melan-a. As to the kind of experiment: Inhibition of melanogenesis in mouse Melan-a cells assessed as effect on pigmentation at 40 uM after 72 hrs by photography. Type of data set: functional, cell-based. In short, it runs like this: as §3
Data set [27] relates to Melan-a. As to the kind of experiment: Decrease in tyrosinase mRNA expression in mouse Melan-a cells at 40 uM after 24 hrs by SYBR green dye based qRT-PCR analysis relative to control. Format: functional. The gist of the method:
as §4

The test system of data set [28] is Melan-a. As to the kind of experiment: Decrease in TRP1 mRNA expression in mouse Melan-a cells at 40 uM after 24 hrs by SYBR green dye based qRT-PCR analysis relative to control. Format: functional. The gist of the method: as §4
The subject of data set [29] is Melan-a. As to the kind of experiment: Decrease in TRP2 mRNA expression in mouse Melan-a cells at 40 uM after 24 hrs by SYBR green dye based qRT-PCR analysis relative to control. Format: functional. The gist of the method:
as §4

Data set [30] relates to Melan-a. As to the kind of experiment: Decrease in MITF mRNA expression in mouse Melan-a cells at 40 uM after 24 hrs by SYBR green dye based qRT-PCR analysis relative to control. Type of data set: functional. In short, it runs like this:
as §4

In data set [31] the test system is Melan-a. As to the kind of experiment: Effect on TRP2 expression in mouse Melan-a cells at 40 uM after 48 hrs by western blot analysis (reference value: 1).
Data set [32] relates to Melan-a. As to the kind of experiment: Effect on TRP1 expression in mouse Melan-a cells at 40 uM after 48 hrs by western blot analysis (reference value: 1).
Data set [33] has as its system Melan-a. As to the kind of experiment: Effect on MITF expression in mouse Melan-a cells at 40 uM after 48 hrs by western blot analysis (reference value: 1).
For data set [34], the system named is Melan-a. As to the kind of experiment: Effect on Rab27a expression in mouse Melan-a cells at 40 uM after 48 hrs by western blot analysis (reference value: 1).
Data set [35] concerns Melan-a. As to the kind of experiment: Effect on tyrosinase expression in mouse Melan-a cells at 40 uM after 48 hrs by western blot analysis (reference value: 1).
Data set [36] relates to Melan-a. As to the kind of experiment: Antimelanogenic activity in mouse Melan-a cells assessed as inhibition of alpha-MSH-stimulated melanin synthesis at 40 uM measured after 48 hrs.
The test system of data set [37] is Melan-a. As to the kind of experiment: Antimelanogenic activity in mouse Melan-a cells assessed as inhibition of UV irradiation-stimulated melanin synthesis at 40 uM measured after 48 hrs.

Estrogen receptor beta (Mus musculus), sequence (O08537 whole entry): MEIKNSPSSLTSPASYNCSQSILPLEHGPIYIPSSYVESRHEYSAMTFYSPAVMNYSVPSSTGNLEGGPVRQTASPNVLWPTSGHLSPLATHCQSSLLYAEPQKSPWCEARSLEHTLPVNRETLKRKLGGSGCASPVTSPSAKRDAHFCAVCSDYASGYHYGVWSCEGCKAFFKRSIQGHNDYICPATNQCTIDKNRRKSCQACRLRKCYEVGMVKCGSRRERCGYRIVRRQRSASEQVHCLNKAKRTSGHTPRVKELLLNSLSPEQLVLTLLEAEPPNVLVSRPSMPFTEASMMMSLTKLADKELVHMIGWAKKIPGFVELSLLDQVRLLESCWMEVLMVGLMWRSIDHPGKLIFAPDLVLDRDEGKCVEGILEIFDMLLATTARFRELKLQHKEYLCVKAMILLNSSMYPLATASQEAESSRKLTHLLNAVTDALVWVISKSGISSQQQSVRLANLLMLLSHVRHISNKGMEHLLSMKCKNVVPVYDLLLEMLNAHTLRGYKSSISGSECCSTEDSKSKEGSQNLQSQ

Take `CC(C)=CCC/C(C)=C/COc1c2occc2cc2ccc(=O)oc12`: in the data set with Melan-a [1], the Activity result is “Toxic”.

In general, inhibition refers to how much of the control response was suppressed. In the case of `COc1c(OC/C=C(\C)CCC=C(C)C)ccc2ccc(=O)oc12`, the result with Melan-a [2] was inactive. In the data set with Melan-a [3], the inhibition result was “inactive”.

Consider `COc1c(OCC=C(C)C)ccc2ccc(=O)oc12`, for which the result in the data set on Melan-a [2] was inactive. The inhibition entry with Melan-a [3] was “inactive”.

As for `COc1cc(OC/C=C(\C)CCC=C(C)C)c2ccc(=O)oc2c1`, the outcome in the data set on Melan-a [2] was inactive. For the same compound, the inhibition entry in the data set on Melan-a [3] is “inactive”.

For `COc1cc2ccc(=O)oc2cc1OC/C=C(\C)CCC=C(C)C`, the result in the data set on Melan-a [2] was inactive. In the data set with Melan-a [3], the inhibition result is “inactive”.

Turning to `CC(C)=CCOc1ccc2ccc(=O)oc2c1` [7-PRENYLOXYCOUMARIN], the Activity entry is “Non-Toxic” in the data set on Melan-a [4] and “Dose-dependent effect” in the data set with Melan-a [6]. Further, the outcome with Melan-a [5], in the data set with Melan-a [8], in the data set with Melan-a [9], with Melan-a [10], with Melan-a [11] and with Melan-a [12] was Active. In addition, the result (in [15]; in [16]; with Melan-a [17]; in the data set on Melan-a [18]; with Melan-a [19]; in the data set with Melan-a [20]) was Active. For the same compound, the outcome with Melan-a [21] was Active. The “fold change (FC)” value with Melan-a [7] is reported as 6. Moreover, the Stability entry is on record as “Unstable” in [13] and “Stable” in [14].

In the case of `CC(C)=CCC/C(C)=C/COc1ccc2ccc(=O)oc2c1` [AURAPTENE], the Activity entry with Melan-a [4] was “Non-Toxic”; in the data set on Melan-a [6], “Dose-dependent effect”. Moreover, the “fold change (FC)” value in the data set with Melan-a [22] was 1.3; in the data set on Melan-a [7] it was 2. For the same compound, the result (with Melan-a [8]; in data set [15]) was Active. Besides, the Stability result is given as “Unstable” in data set [13] and “Stable” in [14].

`CC(C)=CCC/C(C)=C/COc1c2ccoc2cc2oc(=O)ccc12` [BERGAMOTTIN]: in the data set with Melan-a [1], the Activity entry is given as “Toxic”.

In the case of `CC(C)=CCOc1c2ccoc2cc2oc(=O)ccc12` [ISOIMPERATORIN], the Activity entry in the data set on Melan-a [1] was “Toxic”.

On to `CC(C)=CCOc1c2occc2cc2ccc(=O)oc12` [PENTOSALEN], for which, in the data set on Melan-a [1], the Activity result is reported as “Toxic”. Further, the outcome with Melan-a [2] was inactive. Besides, in the data set with Melan-a [3], the inhibition entry was “inactive”.

On to `O=c1ccc2ccc(O)cc2o1` [UMBELLIFERONE], for which, in the data set on Melan-a [4], the Activity result is “Non-Toxic”. Moreover, the result in the data set with Melan-a [2] was inactive. Moreover, the inhibition entry with Melan-a [3] was “inactive”.

Consider `CC(C)=CCC/C(C)=C/CC/C(C)=C/COc1ccc2ccc(=O)oc2c1` [UMBELLIPRENIN], for which the Activity entry in the data set on Melan-a [4] is recorded as “Non-Toxic”. The inhibition result in the data set with Melan-a [23] and with Melan-a [24] was “Dose-dependent effect” throughout. In addition, in the data set with Melan-a [25], the inhibition at 40 µM was more than 70%. The inhibition entry in the data set with Melan-a [26], with Melan-a [36] and in the data set with Melan-a [37] was “Active” each time. The “fold change (FC)” value in the data set on Melan-a [27] is more than 2; with Melan-a [28], more than 2; in the data set on Melan-a [29], more than 2; in the data set with Melan-a [30] it was more than 2; with Melan-a [31], 0.3; with Melan-a [32], 0.1. In addition, the results for the “fold change (FC)” value in the data set on Melan-a [33], with Melan-a [34] and in the data set on Melan-a [35] were 0.5, 0.3 and 1.6, respectively. Also, the outcome in data set [15] was Active.
